# From PubChem
# In the library only some 1.1% were active in any assay of this set; here they are far more common.
# G6PDH CS: L. mesenteroides G6PDH inhibitors, counter-screen for G6PDH-coupled screening assays, biochemical, Leuconostoc mesenteroides enzyme; inhibition, % at 5 µM; Purified L. mesenteroides G6PDH, diaphorase/resazurin coupled fluorescence, 45 min; hit rate 0.12% among 200,000; in the data active = inhibition above about 50%
# PMI act: activators of human PMI, primary screen, biochemical, fluorescence intensity, near-Km mannose 6-phosphate. activation factor at 20 µM. hit rate 0.005% among 190,000. Mannose-6-phosphate isomerase (Homo sapiens), P34949. purified human PMI, coupled resazurin fluorescence, 20 min; active compounds read high; 1 = vehicle control, 0 substrate-free wells;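 active = activation factor of 2 or more at 20 µM, relative to plate controls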
# Target sequence (P34949 whole entry, looked up): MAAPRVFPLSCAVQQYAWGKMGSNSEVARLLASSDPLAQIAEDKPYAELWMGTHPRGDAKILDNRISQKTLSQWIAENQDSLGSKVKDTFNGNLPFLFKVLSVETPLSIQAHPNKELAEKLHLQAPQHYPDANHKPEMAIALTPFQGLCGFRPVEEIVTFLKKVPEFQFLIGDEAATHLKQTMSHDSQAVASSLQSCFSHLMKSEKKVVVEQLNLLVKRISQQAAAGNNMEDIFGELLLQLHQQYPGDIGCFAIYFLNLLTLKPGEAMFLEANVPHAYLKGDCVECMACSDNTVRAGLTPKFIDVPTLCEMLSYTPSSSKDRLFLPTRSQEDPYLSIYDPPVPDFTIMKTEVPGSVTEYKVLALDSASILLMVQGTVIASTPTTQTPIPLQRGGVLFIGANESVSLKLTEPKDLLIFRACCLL
# PMI act hi M6P: human PMI activators, high substrate, primary screen, biochemical, fluorescence intensity, near-saturating mannose 6-phosphate; activation factor at 20 µM; Mannose-6-phosphate isomerase (Homo sapiens), P34949; hit rate 0.34% among 190,000; coupled PMI enzyme assay, resazurin fluorescence, 20 min; active compounds read high; 1 = untreated enzyme, 0 = substrate-free blank;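 active = activation factor of 2 or more at 20 µM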
#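 Test system: human phosphomannose isomerase with PGI, G6PDH, diaphorase coupling enzymes / Doses: 20 µM compound, 1% DMSO / Times: enzyme reaction with compound 20 min at room temperature / Measured by: Diaphorase-driven resazurin-to-resorufin fluorescence, excitation 544, emission 590 nm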
# Diaph inh CS: diaphorase inhibitors and chemical oxidizers, primary screen, counter-screen for diaphorase-coupled primary assays, biochemical, uHTS, resorufin fluorescence | AID 1217, 2008 | hit rate 0.69% among 190,000 | diaphorase resazurin-to-resorufin fluorescence, NADH, 16 min; bacterial (C. kluyveri) enzyme, not human | inhibition, % at 20 µM;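 active = primary screen inhibition at 20 µM above a set limit, cut at about 50% in these data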
#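 Assay system: diaphorase enzyme from Clostridium kluyveri; Input: enzyme working solution with 0.14 U/mL diaphorase; Timing: 16 min at room temperature; Technique: resorufin fluorescence, excitation 544 nm, emission 590 nm; Benchmarks: positive control minus NADH, DMSO neutral control.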
# Diaphorase act: compounds boosting diaphorase resazurin reduction – biochemical, uHTS, resorufin fluorescence, counter-screen for diaphorase-coupled primary assays, primary screen; Diaphorase/resazurin coupled assay, 16 min; active compounds read high; 1 = vehicle wells, 0 = NADH-free wells; hit rate 0.005% among 190,000; activation factor at 20 µM;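 active = diaphorase activity raised at least twofold by the compound at 20 µM; inactive = activation factor below 2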
#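 Material: purified diaphorase enzyme from Clostridium kluyveri; Also added: 0.114 mM NADH and 0.1 mM resazurin, final amounts; Doses: single compound dose of 20 µM, 1% DMSO final; Times: 16 min enzyme reaction, ambient temperature; Detection: resorufin fluorescence, excitation 544 nm, emission 590 nm; Measure: increased resorufin signal from activators or reducing compounds.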
# Hits are given with their value; i = inactive; nt = no result given.
SMILES,G6PDH CS,PMI act,PMI act hi M6P,Diaph inh CS,Diaphorase act
CCOC(=O)CSc1nc2c(sc(=S)n2-c2ccc(OCC)cc2)c(=O)[nH]1,i,i,i,i,i
N#C/C(=N\Nc1ccc(S(=O)(=O)N2CCc3ccccc32)cc1)C(N)=S,i,i,i,56.5,i
Cc1ccccc1-n1c(SC/C(O)=C(\C#N)c2nc3ccccc3[nH]2)nnc1-c1ccncc1,i,i,i,i,i
O=c1[nH]cnc2scc(-c3ccc(-c4ccccc4)cc3)c12,i,i,i,i,i
COCCn1c(SCc2nc3sc(C(=O)OC)c(C)c3c(=O)[nH]2)nc2ccccc21,i,i,i,i,i
CCOc1cc(NC(=O)c2cnccn2)c(OCC)cc1NC(=O)c1cccc(F)c1,i,nt,nt,nt,nt
O=C(C1=C[C@@H](c2ccccc2)C[C@@H](OCc2ccc(CO)cc2)O1)N1CCCCCCC1,i,i,i,i,i
COc1cccc(NC(=S)NN=C2CCC(C(C)(C)C)CC2)c1 (stereo not drawn),i,i,2.1,i,i
COc1ccc(CNC(=O)c2ccc(CS(=O)(=O)Cc3ccccc3F)o2)cc1,i,i,i,i,i
NC(=O)C1CCN(C2=C(Cl)C(=O)c3ccccc3C2=O)CC1,59.8,i,i,i,i
Cc1sc(NC(=O)c2sc3nc4c(C)cccc4cc3c2N)c(C#N)c1C,i,i,i,59.1,i
CCn1c(SCc2nc3sc(C(=O)O)c(C)c3c(=O)[nH]2)nc2ccccc21,i,i,i,60.9,i
CCOC(=O)c1c(NC(=O)CSc2nnc(-c3ccncc3)n2Cc2ccco2)sc(C)c1C,i,i,i,i,i
COc1cccc(N/C(N)=N/c2nc(C(F)(F)F)cc(=O)[nH]2)c1,i,i,i,i,i
CC(=O)Nc1ccc(N(C(=O)Cn2nnc3ccccc32)C(C(=O)NC2CCCC2)c2ccc(O)c(O)c2)cc1 (stereo not drawn),i,i,i,55.9,i
COc1ccc(C2C(C(=O)OCC3CCCO3)=C(C)NC3=C2C(=O)CC(c2ccco2)C3)cc1O (stereo not drawn),i,i,i,i,i
CCCCCNC(=O)c1ccc2c(=O)[nH]c3c(C(=O)NCC4CCCO4)sc(=S)n3c2c1 (stereo not drawn),i,i,i,64.8,i
CN(C)c1cc(N/N=C/c2ccc(Cl)cc2)nc(N(C)C)n1,i,i,i,54,i
COc1ccc(-c2nc(-c3cccc([N+](=O)[O-])c3O)cc(=O)o2)cc1OC,i,i,i,i,i
CN1CCN(C(c2cccs2)c2nnnn2Cc2ccc(F)cc2)CC1 (stereo not drawn),i,i,i,i,i
Cc1ccccc1S(=O)(=O)Cc1ccc(C(=O)NCc2cccnc2)o1,i,i,i,i,i
S=c1[nH]ncn1/N=C/c1cccc(Oc2ccccc2)c1,i,i,i,85,i
CN(Cc1nc(-c2cccs2)no1)CC1(N2CCOCC2)CCCCC1,i,i,i,74,i
COc1cc2c(cc1OC)-c1nnc(-c3cccs3)n1C1(CCCC1)C2,i,i,i,i,i
NC(=O)c1ccc(NC(=O)CSc2nnc(-c3ccccn3)n2N)cc1,i,i,i,i,i
SMILES,G6PDH CS,PMI act,PMI act hi M6P,Diaph inh CS,Diaphorase act
O=C1NC(=NCc2ccccc2)S/C1=C/c1ccc(O)cc1,i,i,i,i,i
O=C(NC(=S)N(CCCCO)C1CCCCC1)c1sc2ccccc2c1Cl,i,i,i,72.2,i
O=C(NCc1ccccc1)c1ccc2c(=O)[nH]c3c(C(=O)NCC4CCCO4)sc(=S)n3c2c1 (stereo not drawn),i,i,i,69.5,i
CCn1c(O)c(N=NC2=NC(=O)CS2)c2ccccc21,i,i,i,65.4,i
Oc1ccc2[nH]ccc2c1,56,i,i,i,i
COc1cccc(/C=N/Nc2ccc(C(=O)O)cc2)c1O,i,i,i,i,i
Cc1csc(NC(=O)C(F)(F)F)n1,i,i,i,i,i
CC(C)(C)c1ccc(/C=N/Nc2cccc(C(=O)O)c2)cc1,i,i,2,i,i
O=C(/C=C/NNC(=O)c1ccccc1)c1ccc(Br)cc1,i,i,i,i,i
COc1cccc2c1C(=O)C=C(C)C2=O,54,i,i,i,i
COc1ccc(C(=O)/C=C2\NCC3c4ccccc4CCN3C2=O)cc1 (stereo not drawn),i,i,2.4,i,i
O=C1NC2(CCC3(CC2)OCCO3)NN1c1ccc(Cl)cc1,i,i,2.7,i,i
CC(C)(CS(=O)(=O)[O-])NC(=O)CC[N+](C)(C)CCO,i,i,i,i,i
O=C(c1ccccc1Sc1ccc([N+](=O)[O-])cc1Cl)N1CCOCC1,i,i,2.1,i,i
CN1c2ccccc2C(C)(C)C12CCCC(=O)N2 (stereo not drawn),i,i,2,i,i
CC(=O)N1CCN(CC(=O)c2ccc(Br)cc2)CC1,i,i,2.4,i,i
CCn1c2ccccc2n2c(=O)c(=O)n(CC(=O)Nc3ccc(C(C)C)cc3)nc12,i,i,i,i,i
O=C(c1c[nH]c(C(=O)C(Cl)(Cl)Cl)c1)c1ccc(F)cc1Cl,i,i,i,60,i
S=c1[nH]nc(-c2ccco2)n1/N=C/C=C/c1ccco1,i,i,i,64,i
COc1cccc(-n2c(SCc3cc(=O)oc4cc(O)c(O)cc34)nc3ccccc3c2=O)c1,i,i,i,58.6,i
CCOc1ccc(N2C(=O)CC(SC(=NC)Nc3ccc(F)cc3)C2=O)cc1 (stereo not drawn),i,i,i,i,i
Cc1ccc(N(C(=O)Cn2nnc3ccccc32)C(C(=O)NC2CCCCC2)c2cn(C)nc2C)cc1 (stereo not drawn),i,i,i,i,i
c1ccc(N2CCN(c3nc4ccccc4[nH]3)CC2)nc1,i,i,i,67,i
CC1=C/C(=N\Nc2ccccc2[N+](=O)[O-])CC(C)(C)C1,i,i,i,i,i
N#Cc1sc2nc(-c3ccccc3)cc(-c3ccco3)c2c1N,i,i,i,62.5,i
CC1=CC(=O)c2ccccc2C1=O,61,i,i,i,i
CCOc1cccc2sc(Cl)nc12,i,i,i,i,i
